The source made the active and inactive calls. The calls are words filed in the database; no cut-off is given here. Where a SMILES comes first, the peptide text is derived from it. [ ]: non-standard residue; d: D form. The star is where a group is joined. X1 = COCc1cn(CCOCCOCCOCCOCCOCCOCCN*)nn1; Orn = NCCC[C@H](N)C(=O)O; 2Furoyl = O=C(c1ccco1)*
Columns and labels:
[1] = molecular target: T1, Proteinase-activated receptor 2 (Homo sapiens, UniProt P55085); assay: Agonist activity at PAR2 in human EA.hy926 cells assessed as stimulation of calcium mobilization by Fluo-4-AM dye-based FLIPR assay; assay type: functional, cell-based, EA.hy 926
T1 sequence (P55085 whole entry): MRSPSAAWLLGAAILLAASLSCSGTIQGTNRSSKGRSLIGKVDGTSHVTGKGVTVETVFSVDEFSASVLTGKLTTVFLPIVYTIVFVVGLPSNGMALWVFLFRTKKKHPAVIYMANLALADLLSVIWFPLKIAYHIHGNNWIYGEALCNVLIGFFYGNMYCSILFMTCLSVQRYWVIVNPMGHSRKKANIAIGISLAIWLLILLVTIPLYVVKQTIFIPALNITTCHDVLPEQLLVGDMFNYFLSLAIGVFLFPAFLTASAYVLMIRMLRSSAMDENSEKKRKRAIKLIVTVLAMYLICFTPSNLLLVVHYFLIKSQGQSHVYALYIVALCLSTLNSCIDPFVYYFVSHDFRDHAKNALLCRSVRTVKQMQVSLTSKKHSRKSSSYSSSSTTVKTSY
Procedure, shortened: (§1)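 EA.hy926 cells, passages 7–9, grown in DMEM (4.5 g/L glucose, 4 mM L-glutamine, 1 mM pyruvate, FBS, pen/strep). Calcium read on plate reader as normalized ΔRFU over basal. %Stimulation relative to 100 μM SLIGKV-NH₂ (100%). Curves fitted by 4-variable non-linear regression.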

[2] = molecular target: T2, Integrin alpha-V/beta-3 (Homo sapiens) (UniProt P05106+P06756); assay: Inhibition of Alexa Fluor 647 labelled fibronectin binding to integrin alphavbeta3 receptor (unknown origin) expressed in HEK293FT cells at 5 uM preincubated for 10 mins followed by fibronectin addition and measured after 30 mins by flow cytometric analysis; assay type: cell-based; conditions: filed as antagonist, time 40.0 min
Procedure, shortened: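 HEK293FT co-transfected with αV and β3 constructs (≥24 h), in HBSGB (20 mM HEPES pH 7.4, 150 mM NaCl, 5.5 mM glucose, 1% BSA). Cells ± 5 or 50 μM ligand 10 min at 25 °C in 0.2 mM CaCl₂/2 mM MnCl₂ (activating), then Alexa647-Fn (15 μg/mL) plus Alexa488 anti-β3 AP3, 30 min at 25 °C. Resting control in 1 mM Ca²⁺/1 mM Mg²⁺. Flow cytometry on AP3-positive cells; Fn MFI expressed as % of AP3 MFI.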

[3] = molecular target: T2, Integrin alpha-V/beta-3 (Homo sapiens); assay: Antagonist activity at integrin alphavbeta3 receptor in HUVEC cells assessed as inhibition of cell adhesion to human vitronectin at 50 uM preincubated for 30 mins followed by transferring to vitronectin coated plates and measured after 1 hr by DAPI staining based inverted fluorescence microscopic analysis; conditions: filed as antagonist, time 90.0 min
Procedure, shortened: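 Wells coated overnight at 4 °C with 20 μg/mL human vitronectin in PBS pH 7.4, blocked with 1% BSA 1 h at 37 °C. HUVEC washed, in DMEM, treated ± 50 μM ligand 30 min at 25 °C, seeded, 1 h at 37 °C. Washed 3× PBS, fixed 3.7% formaldehyde 5 min, nuclei DAPI-stained (5 μg/mL), imaged at 10×.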

[4] = molecular target: T1, Proteinase-activated receptor 2; assay: (§2) Agonist activity at PAR2 in human EA.hy926 cells assessed as stimulation of calcium mobilization preincubated for 2 hrs with LPS and 30 mins with cRGD followed by compound addition by Fluo-4-AM dye-based FLIPR assay; assay type: functional, cell-based, EA.hy 926
[5] = molecular target: T1, Proteinase-activated receptor 2; assay: (§3) Agonist activity at PAR2 in human EA.hy926 cells assessed as stimulation of calcium mobilization preincubated for 2 hrs with LPS followed by compound addition in absence of cRGD by Fluo-4-AM dye-based FLIPR assay; assay type: functional, cell-based, EA.hy 926
[6] = molecular target: T1, Proteinase-activated receptor 2; assay: (§4) Agonist activity at PAR2 in human EA.hy926 cells assessed as stimulation of calcium mobilization treated with cRGD for 30 mins prior to compound addition by Fluo-4-AM dye-based FLIPR assay; assay type: functional, cell-based, EA.hy 926; procedure, shortened: as §1
[7] = molecular target: Proteinase-activated receptor 2 (Homo sapiens) (UniProt P55085); assay: as §2; assay type: functional, cell-based; conditions: EA.hy 926, filed as agonist
[8] = molecular target: Proteinase-activated receptor 2 (Homo sapiens) (UniProt P55085); assay: as §3; assay type: functional, cell-based; conditions: EA.hy 926, filed as agonist
[9] = molecular target: Proteinase-activated receptor 2 (Homo sapiens) (UniProt P55085); assay: as §4; assay type: functional, cell-based; conditions: EA.hy 926, filed as agonist; procedure, shortened: as §1

Row | EC50 [1] [µM] | inhibition [3] | Compound | also measured
1 | 0.062 |  | CC[C@H](C)[C@H](NC(=O)[C@H](CC(C)C)NC(=O)c1ccco1)C(=O)NCC(=O)N[C@@H](CCCNC(=N)N)C(=O)N[C@@H](CC(C)C)C(=O)N[C@@H](CCCN)C(=O)NCCOCCOCCOCCOCCOCCOCCOCCOCCn1cc(C[C@H]2CN[C@@H](CCCNC(=N)N)C(=O)NCC(=O)N[C@@H](CC(=O)O)C(=O)N[C@H](Cc3ccccc3)C(=O)N2)nn1 | 
2 | 2.5 | Active | N=C(N)NCCC[C@@H]1NC[C@H](Cc2cn(CCOCCOCCOCCOCCOCCOCCOCCOCCOCCOCCOCCOCCOCCOCCOCCOCCOCCOCCOCCOCCOCCOCCOCCNC(=O)[C@@H](NC(=O)[C@H](CC3CCCCC3)NC(=O)c3ccno3)C3CCCCC3)nn2)NC(=O)[C@@H](Cc2ccccc2)NC(=O)[C@H](CC(=O)O)NC(=O)CNC1=O | inhibition [2]: Active; EC50 [4]: 1.2 µM; EC50 [5]: 3.5 µM; EC50 [6]: 1.2 µM
3 | 1.2 | Active | COc1ccnc(NCCCOc2ccc(C[C@@H](CC(=O)O)NC(=O)c3ccc(OCc4cn(CCOCCOCCOCCOCCOCCOCCNC(=O)[C@@H](NC(=O)[C@H](CC5CCCCC5)NC(=O)c5ccno5)C5CCCCC5)nn4)cc3)cc2)c1 | Activity [7]: Active; Activity [8]: Active; Activity [9]: Active
4 | 0.35 |  | CC[C@H](C)[C@H](NC(=O)[C@H](CC(C)C)NC(=O)c1ccco1)C(=O)NCC(=O)N[C@@H](CCCN=C(N)N)C(=O)N[C@@H](CC(C)C)C(=O)N[C@@H](CCCN)C(N)=O (2Furoyl-LIGRL[Orn]-NH2) | 
5 | 0.89 |  | COCc1cn(CCOCCOCCOCCOCCOCCOCCNC(=O)[C@@H](NC(=O)[C@H](CC2CCCCC2)NC(=O)c2ccno2)C2CCCCC2)nn1 | 
6 | 0.073 |  | CC[C@H](C)[C@H](NC(=O)[C@H](CC(C)C)NC(=O)c1ccco1)C(=O)NCC(=O)N[C@@H](CCCNC(=N)N)C(=O)N[C@@H](CC(C)C)C(=O)N[C@@H](CCCN)C(=O)NCCOCCOCCOCCOCCOCCOCCn1cc(COC)nn1 (2Furoyl-LIGRL[Orn]-X1) | 
7 | 0.13 | Active | CC[C@H](C)[C@H](NC(=O)[C@H](CC(C)C)NC(=O)c1ccco1)C(=O)NCC(=O)N[C@@H](CCCNC(=N)N)C(=O)N[C@@H](CC(C)C)C(=O)N[C@@H](CCCN)C(=O)NCCOCCOCCOCCOCCOCCOCCOCCOCCOCCOCCOCCOCCOCCOCCOCCOCCOCCOCCOCCOCCOCCOCCOCCn1cc(C[C@H]2CN[C@@H](CCCNC(=N)N)C(=O)NCC(=O)N[C@@H](CC(=O)O)C(=O)N[C@H](Cc3ccccc3)C(=O)N2)nn1 | inhibition [2]: Active

From ChEMBL document CHEMBL4699422, “Synthesis and initial pharmacology of dual-targeting ligands for putative complexes of integrin alphaVbeta3 and PAR2” (RSC Med Chem, 2020)
